From ChEMBL document CHEMBL3779826, “Converting maslinic acid into an effective inhibitor of acylcholinesterases” (Eur J Med Chem, 2015)

What was measured:
[1] = molecular target: Carbonic anhydrase 2 (Bos taurus) (UniProt P00921); assay: Inhibition of bovine erythrocte carbonic anhydrase 2 at 10 uM
Candida antarctica [2] = assay: Inhibition of Candida antarctica lipase at 10 uM using 4-NA as substrate preincubated for 20 mins before the addition of substrate
Method in brief: (§1)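 Candida antarctica lipase in 50 mM Tris-HCl pH 8.0 was preincubated with compound at 37 °C for 20 min. Reaction started with 4-NA ([…] as added). Absorbance at 415 nm was read kinetically at 37 °C for 10 min at 1-min intervals. Relative inhibition was taken as the ratio of linear-range slopes, compound over blank.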

Acetylcholinesterase = Acetylcholinesterase (Electrophorus electricus, UniProt O42275); assay: Inhibition of Electrophorus electricus AChE using acetylthiocholine iodide as substrate preincubated for 20mins before the addition of substrate by Ellman's method; settings: for Ki: read-out: Ki
[3] = molecular target: Acetylcholinesterase (Electrophorus electricus) (UniProt O42275); assay: Mixed type inhibition of Electrophorus electricus AChE by Lineweaver-Burk plot analysis
Method in brief: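 Ellman kinetics at 30 °C in pH 8.0 Tris-HCl with DTNB. Enzyme plus inhibitor (3 concentrations and a water blank) was preincubated for 20 min, then ATChI was added at 0.9375, 0.625, 0.325 or 0.1875 mM. A415 was read every minute for 30 min, in triplicate. Mode, Ki and Ki' came from Lineweaver-Burk, Dixon and Cornish-Bowden plots.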

[4] = molecular target: Cholinesterase (Equus caballus) (UniProt P81908); assay: Inhibition of equine serum BChE at 10 uM using butyrylthiocholine iodide as substrate preincubated for 20mins before the addition of substrate by Ellman's method
Method in brief: (§2)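 Ellman assay: enzyme in Tris-HCl pH 8.0 with NaN3, plus DTNB (3 mM stock with NaCl and MgCl2), was preincubated with compound at 30 °C for 20 min. Thiocholine substrate was then added and absorbance at 415 nm recorded at 30 °C for 30 min at 1-min intervals, in triplicate. Residual DMSO below 0.5%.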

Cholinesterase = Cholinesterase (Equus caballus, UniProt P81908); assay: Inhibition of equine serum BChE using butyrylthiocholine iodide as substrate preincubated for 20mins before the addition of substrate by Ellman's method; settings: for Ki: read-out: Ki
[5] = molecular target: Acetylcholinesterase (Electrophorus electricus) (UniProt O42275); settings: 10 uM
[6] = molecular target: Cholinesterase (Equus caballus) (UniProt P81908); assay: Mixed type inhibition of equine serum BChE by Lineweaver-Burk plot analysis
[7] = molecular target: Acetylcholinesterase (Electrophorus electricus) (UniProt O42275); assay: Inhibition of Electrophorus electricus AChE at 5 uM using acetylthiocholine iodide as substrate preincubated for 20mins before the addition of substrate by Ellman's method; method in brief: as §2
Candida antarctica [8] = assay: Inhibition of Candida antarctica lipase at 5 uM using 4-NA as substrate preincubated for 20 mins before the addition of substrate; method in brief: as §1
[9] = molecular target: Carbonic anhydrase 2 (Bos taurus) (UniProt P00921); assay: Inhibition of bovine erythrocte carbonic anhydrase 2 at 5 uM
[10] = molecular target: Cholinesterase (Equus caballus) (UniProt P81908); assay: Inhibition of equine serum BChE at 5 uM using butyrylthiocholine iodide as substrate preincubated for 20mins before the addition of substrate by Ellman's method; method in brief: as §2
[11] = molecular target: Cholinesterase (Equus caballus) (UniProt P81908); assay: Inhibition of equine serum BChE at 3 uM using butyrylthiocholine iodide as substrate preincubated for 20mins before the addition of substrate by Ellman's method; method in brief: as §2
[12] = Cytotoxic activity against mouse NIH/3T3 cells by SRB assay; format: cell-based; settings: NIH3T3
Method in brief: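 Mouse embryonic fibroblasts grown as monolayers in RPMI 1640 with 10% heat-inactivated FBS and penicillin/streptomycin at 37 °C under 5% CO2. Cytotoxicity read by photometric sulforhodamine-B microculture colorimetric assay, reported as IC50.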

[13] = molecular target: Carbonic anhydrase 2 (Bos taurus) (UniProt P00921); assay: Inhibition of bovine erythrocte carbonic anhydrase 2 at 3 uM
[14] = molecular target: Acetylcholinesterase (Electrophorus electricus) (UniProt O42275); assay: Inhibition of Electrophorus electricus AChE at 3 uM using acetylthiocholine iodide as substrate preincubated for 20mins before the addition of substrate by Ellman's method; method in brief: as §2
Candida antarctica [15] = assay: Inhibition of Candida antarctica lipase at 3 uM using 4-NA as substrate preincubated for 20 mins before the addition of substrate; method in brief: as §1

Sequence of Cholinesterase (Equus caballus) (P81908 whole entry): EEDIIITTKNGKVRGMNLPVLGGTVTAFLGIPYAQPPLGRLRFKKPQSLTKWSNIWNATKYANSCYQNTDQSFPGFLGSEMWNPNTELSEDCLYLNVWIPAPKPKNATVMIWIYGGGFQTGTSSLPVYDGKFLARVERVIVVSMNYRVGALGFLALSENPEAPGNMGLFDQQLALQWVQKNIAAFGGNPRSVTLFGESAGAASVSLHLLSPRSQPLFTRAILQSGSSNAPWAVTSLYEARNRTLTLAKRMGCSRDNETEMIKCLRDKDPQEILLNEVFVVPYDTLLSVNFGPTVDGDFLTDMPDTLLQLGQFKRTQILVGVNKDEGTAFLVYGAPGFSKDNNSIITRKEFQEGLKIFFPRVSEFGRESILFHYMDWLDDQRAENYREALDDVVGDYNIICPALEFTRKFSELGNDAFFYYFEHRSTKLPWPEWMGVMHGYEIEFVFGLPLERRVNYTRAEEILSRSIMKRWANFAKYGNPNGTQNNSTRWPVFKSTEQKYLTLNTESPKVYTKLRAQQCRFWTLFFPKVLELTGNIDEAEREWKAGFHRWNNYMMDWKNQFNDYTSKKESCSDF
Sequence of Cholinesterase (P81908 whole entry): as above
Sequence of Acetylcholinesterase (Electrophorus electricus) (O42275 24-633 limits assumed): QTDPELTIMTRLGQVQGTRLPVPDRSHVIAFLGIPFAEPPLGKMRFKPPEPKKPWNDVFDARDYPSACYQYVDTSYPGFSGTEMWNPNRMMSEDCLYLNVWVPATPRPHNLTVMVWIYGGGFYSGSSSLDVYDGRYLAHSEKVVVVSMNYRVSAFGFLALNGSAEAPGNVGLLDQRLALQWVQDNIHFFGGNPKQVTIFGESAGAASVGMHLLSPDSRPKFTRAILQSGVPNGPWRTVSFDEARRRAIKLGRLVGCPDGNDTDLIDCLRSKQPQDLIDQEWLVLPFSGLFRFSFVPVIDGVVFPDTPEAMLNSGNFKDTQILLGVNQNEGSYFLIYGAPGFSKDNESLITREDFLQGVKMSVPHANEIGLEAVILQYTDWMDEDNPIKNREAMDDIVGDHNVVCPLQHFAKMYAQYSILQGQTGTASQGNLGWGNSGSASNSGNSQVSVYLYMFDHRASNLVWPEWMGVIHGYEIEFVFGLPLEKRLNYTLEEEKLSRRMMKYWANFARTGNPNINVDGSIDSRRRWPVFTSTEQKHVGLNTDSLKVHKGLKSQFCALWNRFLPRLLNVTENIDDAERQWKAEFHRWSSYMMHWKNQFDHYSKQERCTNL
Sequence of Carbonic anhydrase 2 (Bos taurus) (P00921 2-260 limits assumed): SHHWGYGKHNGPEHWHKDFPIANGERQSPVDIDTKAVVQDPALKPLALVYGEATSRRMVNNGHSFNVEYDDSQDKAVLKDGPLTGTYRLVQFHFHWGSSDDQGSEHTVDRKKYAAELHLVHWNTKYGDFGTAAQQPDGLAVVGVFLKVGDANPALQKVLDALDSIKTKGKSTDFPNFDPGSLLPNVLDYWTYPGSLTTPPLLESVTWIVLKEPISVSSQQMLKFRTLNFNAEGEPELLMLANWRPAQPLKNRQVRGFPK
Sequence of Acetylcholinesterase (O42275 whole entry): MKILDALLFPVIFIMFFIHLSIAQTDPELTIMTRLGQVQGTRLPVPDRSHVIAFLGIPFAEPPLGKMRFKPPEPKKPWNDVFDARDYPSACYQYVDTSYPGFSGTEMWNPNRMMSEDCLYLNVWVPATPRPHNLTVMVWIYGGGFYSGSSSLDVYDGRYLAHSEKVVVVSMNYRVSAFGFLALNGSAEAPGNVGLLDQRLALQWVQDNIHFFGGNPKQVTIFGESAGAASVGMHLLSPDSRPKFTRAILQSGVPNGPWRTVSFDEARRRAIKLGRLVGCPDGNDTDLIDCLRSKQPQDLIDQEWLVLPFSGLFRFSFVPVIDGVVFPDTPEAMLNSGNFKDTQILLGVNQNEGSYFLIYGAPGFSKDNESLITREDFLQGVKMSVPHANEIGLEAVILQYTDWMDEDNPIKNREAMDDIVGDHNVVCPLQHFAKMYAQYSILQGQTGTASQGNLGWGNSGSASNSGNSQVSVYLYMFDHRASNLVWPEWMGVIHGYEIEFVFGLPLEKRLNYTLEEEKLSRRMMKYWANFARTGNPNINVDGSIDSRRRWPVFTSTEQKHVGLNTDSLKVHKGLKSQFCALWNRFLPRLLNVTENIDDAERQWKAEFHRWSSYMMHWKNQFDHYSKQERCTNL

Row | Compound | IC50 (Acetylcholinesterase) [µM] | Ki (Acetylcholinesterase) [µM] | Kiuc [3] [µM] | Ki (Cholinesterase) [µM] | IC50 [12] [µM] | further results
1 | CC1(C)CC[C@]2(C(=O)OCCCI)CC[C@]3(C)C(=CC[C@@H]4[C@@]5(C)C[C@@H](O)[C@H](O)C(C)(C)[C@@H]5CC[C@]43C)[C@@H]2C1 | 10.3 | 6.01 | 13.4 | > 20 | – | inhibition [1]: 6%; inhibition (Candida antarctica [2]): 0%; inhibition [4]: 0%; inhibition [5]: 51%
2 | CC1(C)CC[C@]2(C(=O)O)CC[C@]3(C)C(=CC[C@@H]4[C@@]5(C)C[C@H](O)[C@H](O)C(C)(C)[C@@H]5CC[C@]43C)[C@@H]2C1 [AUGUSTIC ACID] | – | > 30 | – | 35.6 | – | IC50 (Cholinesterase): 16.6 µM; Kiuc [6]: 10.6 µM
3 | CC1(C)CC[C@]2(C(=O)OCCCCCl)CC[C@]3(C)C(=CC[C@@H]4[C@@]5(C)C[C@@H](O)[C@H](O)C(C)(C)[C@@H]5CC[C@]43C)[C@@H]2C1 | 10.5 | 1.68 | – | > 10 | – | inhibition [7]: 79%; inhibition (Candida antarctica [8]): 0%; inhibition [9]: 0%; inhibition [10]: 0%
4 | CC1(C)CC[C@]2(C(=O)OCc3ccc(Cl)cc3Cl)CC[C@]3(C)C(=CC[C@@H]4[C@@]5(C)C[C@@H](O)[C@H](O)C(C)(C)[C@@H]5CC[C@]43C)[C@@H]2C1 | 4.63 | 2.03 | 9.24 | > 6 | 17.3 | inhibition [11]: 0%; inhibition [13]: 0%; inhibition [14]: 43%; inhibition (Candida antarctica [15]): 0%
5 | CC1(C)CC[C@]2(C(=O)O)CC[C@]3(C)C(=CC[C@@H]4[C@@]5(C)C[C@@H](O)[C@H](O)C(C)(C)[C@@H]5CC[C@]43C)[C@@H]2C1 [MASLINIC ACID] | – | > 100 | – | > 100 | 16.6 | –
